From ChEMBL document CHEMBL3997782, “Methoxylated 2'-hydroxychalcones as antiparasitic hit compounds” (Eur J Med Chem, 2017)

Molecular target: hERG (KCNH2) (Homo sapiens, UniProt Q12809)
Test: Inhibition of human ERG at 10 uM by Tracer Red dye based fluorescence polarization assay relative to control
Conditions: probe Tracer Red dye

hERG (KCNH2), sequence (Q12809 whole entry): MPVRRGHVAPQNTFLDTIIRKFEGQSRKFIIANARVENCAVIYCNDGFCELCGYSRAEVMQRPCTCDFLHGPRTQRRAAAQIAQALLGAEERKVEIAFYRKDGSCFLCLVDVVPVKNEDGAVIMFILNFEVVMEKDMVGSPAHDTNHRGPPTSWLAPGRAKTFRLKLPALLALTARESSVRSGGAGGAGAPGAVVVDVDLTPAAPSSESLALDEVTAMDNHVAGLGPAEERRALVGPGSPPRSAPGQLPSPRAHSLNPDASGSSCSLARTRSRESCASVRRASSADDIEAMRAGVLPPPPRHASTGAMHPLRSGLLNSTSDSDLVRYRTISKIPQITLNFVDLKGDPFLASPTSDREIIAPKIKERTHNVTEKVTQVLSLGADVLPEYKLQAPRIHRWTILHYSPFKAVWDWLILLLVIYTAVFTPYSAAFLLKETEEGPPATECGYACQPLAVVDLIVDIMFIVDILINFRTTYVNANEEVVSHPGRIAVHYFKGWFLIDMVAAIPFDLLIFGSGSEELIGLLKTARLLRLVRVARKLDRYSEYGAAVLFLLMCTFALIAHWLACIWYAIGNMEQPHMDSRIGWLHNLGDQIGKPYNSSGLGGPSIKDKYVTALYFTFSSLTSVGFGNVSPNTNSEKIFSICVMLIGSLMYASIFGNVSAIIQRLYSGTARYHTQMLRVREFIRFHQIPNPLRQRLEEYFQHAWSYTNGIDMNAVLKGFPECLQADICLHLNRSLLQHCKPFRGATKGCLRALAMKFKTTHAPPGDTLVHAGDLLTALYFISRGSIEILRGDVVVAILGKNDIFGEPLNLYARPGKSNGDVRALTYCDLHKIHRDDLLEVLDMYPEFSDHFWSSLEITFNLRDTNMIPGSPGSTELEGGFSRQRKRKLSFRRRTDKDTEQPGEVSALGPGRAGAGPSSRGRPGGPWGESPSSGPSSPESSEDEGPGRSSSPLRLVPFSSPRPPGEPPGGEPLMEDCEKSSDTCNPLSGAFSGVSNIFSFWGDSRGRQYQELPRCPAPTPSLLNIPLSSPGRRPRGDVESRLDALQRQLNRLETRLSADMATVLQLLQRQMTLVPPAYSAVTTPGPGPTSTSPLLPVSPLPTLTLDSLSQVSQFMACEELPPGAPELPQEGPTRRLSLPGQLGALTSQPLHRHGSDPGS

| Structure (SMILES) | inhibition at 10 µM |
| --- | --- |
| COc1ccc(O)c(C(=O)/C=C/c2ccc(OC)c(OC)c2)c1 | 15.9% |
| COc1cccc(/C=C/C(=O)c2ccccc2O)c1 | 11.3% |
| COc1ccc(/C=C/C(=O)c2cc(OC)ccc2O)cc1 | 42.1% |
| COc1ccc(/C=C/C(=O)c2ccc(OC)cc2O)cc1 | 2.7% |

Tested on: 786-0
Test: Mitochondrial toxicity in human 786-O cells at 10 uM by mitotracker red chloromethyl-Xrosamine staining based-uptake method relative to control
Type: cell-based
Conditions: 786-0, 10 µM
How it was run: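 786-O renal carcinoma cells kept in RPMI-1640 with 2 mM glutamine, 10% v/v FCS, streptomycin 100 µg/ml and penicillin G 100 U/ml. Mitochondrial toxicity monitored by MitoTracker Red CMXRos uptake with high-content imaging.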

| Structure (SMILES) | Activity |
| --- | --- |
| COc1ccc(O)c(C(=O)/C=C/c2ccc(OC)c(OC)c2)c1 | -9.5% |
| COc1cccc(/C=C/C(=O)c2ccccc2O)c1 | 6.2% |
| COc1ccc(/C=C/C(=O)c2cc(OC)ccc2O)cc1 | 15.8% |
| COc1ccc(/C=C/C(=O)c2ccc(OC)cc2O)cc1 | 14.2% |

Tested on: Trypanosoma brucei brucei
Test: Anti-parasitic activity against bloodstream form of Trypanosoma brucei brucei Lister 427 after 72 hrs by resazurin-based assay
Type: functional
Conditions: Lister 427, 72 h
How it was run: (§1)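 Bloodstream-form T. brucei, modified resazurin-based viability assay. EC50 is the arithmetic mean of at least two independent determinations, each run in triplicate.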

| Structure (SMILES) | EC50 |
| --- | --- |
| COc1ccc2c(=O)c(O)c(-c3cc(OC)c(OC)c(OC)c3)oc2c1 | 1.17 µM |
| COc1cccc(/C=C/C(=O)c2ccccc2O)c1 | 1.3 µM |

Molecular target: CYP3A4 (Homo sapiens, UniProt P08684)
Test: Inhibition of human CYP3A4 expressed in baculovirus-infected insect cells at 10 uM using Luciferin-PFBE as substrate in presence of NADPH by P450-Glo luminescence assay relative to control
Type: ADME
Conditions: probe Luciferin-PFBE

CYP3A4, sequence (P08684 whole entry): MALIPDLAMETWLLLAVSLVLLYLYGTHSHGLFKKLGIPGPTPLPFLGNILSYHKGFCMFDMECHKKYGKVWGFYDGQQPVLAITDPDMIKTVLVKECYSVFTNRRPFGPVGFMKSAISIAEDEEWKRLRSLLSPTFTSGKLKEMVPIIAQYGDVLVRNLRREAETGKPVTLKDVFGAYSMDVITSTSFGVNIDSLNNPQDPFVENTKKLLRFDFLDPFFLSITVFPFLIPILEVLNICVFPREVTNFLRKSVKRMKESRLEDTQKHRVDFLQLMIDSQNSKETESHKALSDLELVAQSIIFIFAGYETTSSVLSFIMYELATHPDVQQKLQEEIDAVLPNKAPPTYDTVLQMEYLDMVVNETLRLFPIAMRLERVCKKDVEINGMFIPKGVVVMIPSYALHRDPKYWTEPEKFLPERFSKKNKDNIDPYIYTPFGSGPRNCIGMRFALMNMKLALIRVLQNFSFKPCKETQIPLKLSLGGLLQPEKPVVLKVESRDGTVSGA

| Structure (SMILES) | inhibition at 10 µM |
| --- | --- |
| COc1ccc(O)c(C(=O)/C=C/c2ccc(OC)c(OC)c2)c1 | -2.7% |
| COc1cccc(/C=C/C(=O)c2ccccc2O)c1 | -1.4% |
| COc1ccc(/C=C/C(=O)c2cc(OC)ccc2O)cc1 | 6.2% |
| COc1ccc(/C=C/C(=O)c2ccc(OC)cc2O)cc1 | 5% |

Tested on: not listed separately
Test: Selectivity index, ratio of CC50 for human THP1 cells to EC50 for anti-parasitic activity against bloodstream form of Trypanosoma brucei brucei Lister 427
Type: toxicity
Conditions: THP-1 cells, read-out: Ratio CC50/EC50
How it was run: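 SI = CC50 in PMA-differentiated THP-1 macrophages (MTT) divided by the antiparasitic EC50.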

| Structure (SMILES) | selectivity ratio |
| --- | --- |
| COc1ccc2c(=O)c(O)c(-c3cc(OC)c(OC)c(OC)c3)oc2c1 | 17 |
| COc1cccc(/C=C/C(=O)c2ccccc2O)c1 | ≥ 19 |

Tested on: Trypanosoma brucei brucei
Test: Anti-parasitic activity against bloodstream form of Trypanosoma brucei brucei Lister 427 at 10 uM after 72 hrs by resazurin-based assay relative to control
Type: functional
Conditions: Lister 427, 72 h
How it was run: as §1

| Structure (SMILES) | inhibition at 10 µM |
| --- | --- |
| COc1ccc(O)c(C(=O)/C=C/c2ccc(OC)c(OC)c2)c1 | 15% |
| COc1cccc(/C=C/C(=O)c2ccccc2O)c1 | 100% |
| COc1ccc(/C=C/C(=O)c2cc(OC)ccc2O)cc1 | 9% |
| COc1ccc(/C=C/C(=O)c2ccc(OC)cc2O)cc1 | 18% |

Molecular target: CYP2C19 (Homo sapiens, UniProt P33261)
Test: Inhibition of human CYP2C19 expressed in baculovirus-infected insect cells at 10 uM using Luciferin-H EGE as substrate in presence of NADPH by P450-Glo luminescence assay relative to control
Type: ADME
Conditions: probe Luciferin-H EGE
How it was run: (§2)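 CYP enzymes as microsomal preparations from baculovirus-infected insect cells, run on the P450-Glo luminogenic substrate platform. A fall in light output indicates inhibition.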

CYP2C19, sequence (P33261 whole entry): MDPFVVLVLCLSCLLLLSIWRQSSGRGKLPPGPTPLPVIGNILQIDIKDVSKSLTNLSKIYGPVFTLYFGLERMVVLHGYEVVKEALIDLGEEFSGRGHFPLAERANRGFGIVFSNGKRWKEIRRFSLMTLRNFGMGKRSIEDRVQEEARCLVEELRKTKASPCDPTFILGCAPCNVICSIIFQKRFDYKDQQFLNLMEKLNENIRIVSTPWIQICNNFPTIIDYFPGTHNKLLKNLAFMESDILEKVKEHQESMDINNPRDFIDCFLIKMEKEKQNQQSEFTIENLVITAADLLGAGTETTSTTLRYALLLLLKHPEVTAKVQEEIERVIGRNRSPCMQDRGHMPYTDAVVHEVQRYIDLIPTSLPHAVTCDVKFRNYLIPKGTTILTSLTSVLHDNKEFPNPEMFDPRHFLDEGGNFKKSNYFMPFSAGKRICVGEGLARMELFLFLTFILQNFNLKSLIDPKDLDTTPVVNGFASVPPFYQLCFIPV

| Structure (SMILES) | inhibition at 10 µM |
| --- | --- |
| COc1ccc(O)c(C(=O)/C=C/c2ccc(OC)c(OC)c2)c1 | 21.4% |
| COc1cccc(/C=C/C(=O)c2ccccc2O)c1 | 76.2% |
| COc1ccc(/C=C/C(=O)c2cc(OC)ccc2O)cc1 | 47.3% |
| COc1ccc(/C=C/C(=O)c2ccc(OC)cc2O)cc1 | 34.2% |

Molecular target: CYP2C9 (Homo sapiens, UniProt P11712)
Test: Inhibition of human CYP2C9 expressed in baculovirus-infected insect cells at 10 uM using Luciferin-H as substrate in presence of NADPH by P450-Glo luminescence assay relative to control
Conditions: probe Luciferin-H

CYP2C9, sequence (P11712 whole entry): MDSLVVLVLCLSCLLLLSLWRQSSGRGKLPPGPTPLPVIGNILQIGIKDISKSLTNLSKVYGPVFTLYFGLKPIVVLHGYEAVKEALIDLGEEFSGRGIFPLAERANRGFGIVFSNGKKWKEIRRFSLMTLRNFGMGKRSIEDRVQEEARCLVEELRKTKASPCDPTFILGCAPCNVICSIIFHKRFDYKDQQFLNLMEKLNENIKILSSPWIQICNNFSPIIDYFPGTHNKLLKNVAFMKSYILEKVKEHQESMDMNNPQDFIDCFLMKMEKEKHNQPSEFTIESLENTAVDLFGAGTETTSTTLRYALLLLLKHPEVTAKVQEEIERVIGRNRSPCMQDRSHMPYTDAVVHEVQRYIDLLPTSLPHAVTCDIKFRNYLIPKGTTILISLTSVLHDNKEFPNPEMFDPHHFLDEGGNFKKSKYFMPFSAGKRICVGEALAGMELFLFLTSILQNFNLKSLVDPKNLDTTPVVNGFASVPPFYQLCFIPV

| Structure (SMILES) | inhibition at 10 µM |
| --- | --- |
| COc1ccc(O)c(C(=O)/C=C/c2ccc(OC)c(OC)c2)c1 | -26.9% |
| COc1cccc(/C=C/C(=O)c2ccccc2O)c1 | 17.1% |
| COc1ccc(/C=C/C(=O)c2cc(OC)ccc2O)cc1 | 25.8% |
| COc1ccc(/C=C/C(=O)c2ccc(OC)cc2O)cc1 | 21.7% |

Tested on: not listed separately
Test: Cytotoxicity against human THP1 cells by MTT assay
Type: cell-based
Conditions: THP-1 cells
How it was run: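 THP-1 cells differentiated to macrophages with PMA, viability read by colorimetric MTT. CC50 and NOAEL are the arithmetic mean of at least two independent determinations, each run in triplicate.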

| Structure (SMILES) | CC50 |
| --- | --- |
| COc1ccc(O)c(C(=O)/C=C/c2ccc(OC)c(OC)c2)c1 | > 50 µM |
| COc1cccc(/C=C/C(=O)c2ccccc2O)c1 | > 25 µM |
| COc1ccc(/C=C/C(=O)c2cc(OC)ccc2O)cc1 | > 100 µM |
| COc1ccc(/C=C/C(=O)c2ccc(OC)cc2O)cc1 | > 100 µM |

Molecular target: CYP2D6 (Homo sapiens, UniProt P10635)
Test: Inhibition of human CYP2D6 expressed in baculovirus-infected insect cells at 10 uM using Luciferin-ME EGE as substrate in presence of NADPH by P450-Glo luminescence assay relative to control
Type: ADME
Conditions: probe Luciferin-ME EGE
How it was run: as §2

CYP2D6, sequence (P10635 whole entry): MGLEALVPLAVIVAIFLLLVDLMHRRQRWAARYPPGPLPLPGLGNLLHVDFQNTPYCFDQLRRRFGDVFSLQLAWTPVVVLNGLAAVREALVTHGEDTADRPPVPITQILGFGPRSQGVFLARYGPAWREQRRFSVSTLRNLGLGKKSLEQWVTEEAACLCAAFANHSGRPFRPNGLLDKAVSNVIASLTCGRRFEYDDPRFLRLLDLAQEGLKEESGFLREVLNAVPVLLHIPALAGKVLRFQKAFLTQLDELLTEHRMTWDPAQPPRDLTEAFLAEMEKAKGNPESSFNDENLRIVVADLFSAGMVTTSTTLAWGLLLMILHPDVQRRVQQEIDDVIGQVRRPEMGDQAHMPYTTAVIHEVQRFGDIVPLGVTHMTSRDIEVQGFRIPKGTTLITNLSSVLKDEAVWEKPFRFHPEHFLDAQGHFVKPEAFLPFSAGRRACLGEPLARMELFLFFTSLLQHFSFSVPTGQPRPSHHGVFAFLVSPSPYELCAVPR

| Structure (SMILES) | inhibition at 10 µM |
| --- | --- |
| COc1ccc(O)c(C(=O)/C=C/c2ccc(OC)c(OC)c2)c1 | 93.7% |
| COc1cccc(/C=C/C(=O)c2ccccc2O)c1 | -8.4% |
| COc1ccc(/C=C/C(=O)c2cc(OC)ccc2O)cc1 | 79.6% |
| COc1ccc(/C=C/C(=O)c2ccc(OC)cc2O)cc1 | 47.7% |

Tested on: Leishmania infantum
Test: Anti-parasitic activity against Leishmania infantum amastigotes infected in human THP1 cells at 50 uM after 5 days by Giemsa staining based assay relative to control
Type: functional, cell-based
Conditions: THP-1, 120 h
How it was run: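 Intracellular L. infantum amastigotes in host cells, imaged by high-content automated imaging. Host cell number, infected cells and parasites per infected cell were counted. Infection Ratio = infected cells / total cells.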

| Structure (SMILES) | inhibition at 50 µM |
| --- | --- |
| COc1ccc(O)c(C(=O)/C=C/c2ccc(OC)c(OC)c2)c1 | 16% |
| COc1cccc(/C=C/C(=O)c2ccccc2O)c1 | 11% |

Tested on: not listed separately
Test: Cytotoxicity against human […] cells assessed as cell growth at 10 uM by Cell titer-Glo assay relative to control
Type: cell-based
Conditions: WI-38 cells, read-out: Activity
How it was run: (§3)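 A549 and WI-38 cells grown in DMEM with 10% v/v FCS, streptomycin 100 µg/ml and penicillin G 100 U/ml. Cell number read as cellular ATP by CellTiter-Glo luminescence. Growth 60–100% scored non-cytotoxic, 0–60% cytostatic, below 0 cytotoxic.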

| Structure (SMILES) | viability at 10 µM |
| --- | --- |
| COc1ccc(O)c(C(=O)/C=C/c2ccc(OC)c(OC)c2)c1 | 114% |
| COc1cccc(/C=C/C(=O)c2ccccc2O)c1 | 118% |
| COc1ccc(/C=C/C(=O)c2cc(OC)ccc2O)cc1 | 15.8% |
| COc1ccc(/C=C/C(=O)c2ccc(OC)cc2O)cc1 | 14.2% |

Tested on: not listed separately
Test: Lipophilicity, log P of the compound
Type: physicochemical
Conditions: octanol/water

| Structure (SMILES) | logP |
| --- | --- |
| COc1ccc(O)c(C(=O)/C=C/c2ccc(OC)c(OC)c2)c1 | 3.52 |
| COc1cccc(/C=C/C(=O)c2ccccc2O)c1 | 3.94 |
| COc1ccc(/C=C/C(=O)c2cc(OC)ccc2O)cc1 | 3.87 |
| COc1ccc(/C=C/C(=O)c2ccc(OC)cc2O)cc1 | 3.88 |

Tested on: Trypanosoma cruzi
Test: Anti-parasitic activity against Trypanosoma cruzi Y promastigotes infected in HG39 cells at 10 uM by qPCR analysis relative to control
Type: functional, cell-based
Conditions: in the assay text read “trypomastigotes” for “promastigotes”
How it was run: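 Confluent HG39 cells (3 x 10^6 per well) infected at a 1:1 ratio with blood-derived T. cruzi Y strain trypomastigotes. Growth inhibition was read as parasite gDNA by TaqMan probe-based quantitative real-time PCR.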

| Structure (SMILES) | inhibition at 10 µM |
| --- | --- |
| COc1ccc(O)c(C(=O)/C=C/c2ccc(OC)c(OC)c2)c1 | 0% |
| COc1cccc(/C=C/C(=O)c2ccccc2O)c1 | 46% |
| COc1ccc(/C=C/C(=O)c2cc(OC)ccc2O)cc1 | 9% |
| COc1ccc(/C=C/C(=O)c2ccc(OC)cc2O)cc1 | 47% |

Tested on: not listed separately
Test: Cytotoxicity against human A549 cells assessed as cell growth at 10 uM by Cell titer-Glo assay relative to control
Type: cell-based
Conditions: read-out: Activity
How it was run: as §3

| Structure (SMILES) | viability at 10 µM |
| --- | --- |
| COc1ccc(O)c(C(=O)/C=C/c2ccc(OC)c(OC)c2)c1 | 116% |
| COc1cccc(/C=C/C(=O)c2ccccc2O)c1 | 105% |
| COc1ccc(/C=C/C(=O)c2cc(OC)ccc2O)cc1 | 91.3% |
| COc1ccc(/C=C/C(=O)c2ccc(OC)cc2O)cc1 | 102% |

Molecular target: Aurora kinase B (Homo sapiens, UniProt Q96GD4)
Test: Inhibition of N-terminal-GST-tagged recombinant full length human Aurora B expressed in baculovirus infected Sf9 cells at 10 uM using native Swine Myelin Basic Protein as substrate measured after 60 mins by ADP-Glo assay relative to control
Conditions: probe native Swine Myelin Basic Protein
How it was run: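 Aurora B kinase activity measured by ADP-Glo, which detects ADP formed through a coupled luciferase luminescence read-out.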

Aurora kinase B, sequence (Q96GD4 whole entry): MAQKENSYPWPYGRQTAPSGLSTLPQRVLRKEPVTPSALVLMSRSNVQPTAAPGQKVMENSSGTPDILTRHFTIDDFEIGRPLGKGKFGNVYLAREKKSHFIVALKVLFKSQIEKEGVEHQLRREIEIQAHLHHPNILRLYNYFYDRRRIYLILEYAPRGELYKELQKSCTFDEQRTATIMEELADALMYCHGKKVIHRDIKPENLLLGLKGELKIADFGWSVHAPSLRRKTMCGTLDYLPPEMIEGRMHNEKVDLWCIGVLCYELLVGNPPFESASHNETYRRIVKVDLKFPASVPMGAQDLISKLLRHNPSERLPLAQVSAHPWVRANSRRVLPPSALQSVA

| Structure (SMILES) | inhibition at 1 h, 10 µM |
| --- | --- |
| COc1ccc(O)c(C(=O)/C=C/c2ccc(OC)c(OC)c2)c1 | -10.1% |
| COc1cccc(/C=C/C(=O)c2ccccc2O)c1 | -6.6% |
| COc1ccc(/C=C/C(=O)c2cc(OC)ccc2O)cc1 | 107% |
| COc1ccc(/C=C/C(=O)c2ccc(OC)cc2O)cc1 | 107% |

Molecular target: T1, CYP1A2 (Homo sapiens, UniProt P05177)
T1 sequence (P05177 whole entry): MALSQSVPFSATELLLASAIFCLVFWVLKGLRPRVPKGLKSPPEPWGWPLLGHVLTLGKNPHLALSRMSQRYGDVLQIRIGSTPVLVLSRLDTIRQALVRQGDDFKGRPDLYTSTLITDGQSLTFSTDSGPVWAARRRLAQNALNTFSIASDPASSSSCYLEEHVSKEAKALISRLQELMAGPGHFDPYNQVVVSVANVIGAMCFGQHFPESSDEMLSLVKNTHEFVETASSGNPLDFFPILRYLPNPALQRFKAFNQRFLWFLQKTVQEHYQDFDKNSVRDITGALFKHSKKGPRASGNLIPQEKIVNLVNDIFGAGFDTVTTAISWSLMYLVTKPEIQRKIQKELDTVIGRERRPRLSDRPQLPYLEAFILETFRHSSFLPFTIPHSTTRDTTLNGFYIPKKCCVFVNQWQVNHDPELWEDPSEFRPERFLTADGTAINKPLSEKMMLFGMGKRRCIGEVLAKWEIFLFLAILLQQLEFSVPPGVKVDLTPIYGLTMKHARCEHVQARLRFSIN
Test: Inhibition of human CYP1A2 expressed in baculovirus-infected insect cells at 10 uM using Luciferin-1A2 as substrate in presence of NADPH by P450-Glo luminescence assay relative to control
Type: ADME
Conditions: probe Luciferin-1A2
How it was run: as §2

| Structure (SMILES) | inhibition at 10 µM |
| --- | --- |
| COc1ccc(O)c(C(=O)/C=C/c2ccc(OC)c(OC)c2)c1 | 60% |
| COc1cccc(/C=C/C(=O)c2ccccc2O)c1 | 85.6% |
| COc1ccc(/C=C/C(=O)c2cc(OC)ccc2O)cc1 | 85.2% |
| COc1ccc(/C=C/C(=O)c2ccc(OC)cc2O)cc1 | 39.6% |
